Test results: publication PMC2112435 (The Journal of Cell Biology, 1983)

Experiments:
[1] = tested on: polymorphonuclear leukocytes (PMNs); assay: 125I-BSA uptake and release of TCA-precipitable BSA by PMNs; format: cell-based, rabbit; conditions: for k2, rate constant of further processing / k3, rate constant of release of intact material / k3/k2 + k3 / Rate constant for depletion of Ap: Table I
How it was run: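 Rabbit PMNs in HBSS with 2.4 mg/ml HEPES, 3.3×10^6 cells/ml, settled 15 min at 23°C as a monolayer. Incubated 30 min at 37°C with ¹²⁵I-BSA (6.5 μCi/ml), 1% unlabeled BSA and 2×10^-8 M unlabeled FNLLP to stimulate pinocytosis. Washed 10 min at 4°C, then held in fresh HBSS at 37°C or 4°C for varied times. Medium assayed for TCA-precipitable counts. k3 (release) and k2 (digestion/storage) taken from a kinetic pinosome model.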

[2] = tested on: polymorphonuclear leukocytes (PMNs); assay: 3H-FNLLP peptide uptake and release by PMN monolayers; format: cell-based, rabbit
[3] = tested on: polymorphonuclear leukocytes (PMNs); conditions: chemotactic peptide taken up by PMNs; cited from earlier work
[4] = Table I line 2, 2 x 10-0 M/L as printed
[5] = Table I line 4, 2 X 10^-5 M/L as printed (second time)

## BSA: bovine serum albumin (fatty-acid-free), iodinated by the chloramine-T method, pinocytic marker
[1]; BSA 1.5 X 101 cpm/L as printed
  k2, rate constant of further processing: 0.080 min⁻¹
  k3, rate constant of release of intact material: 0,103 min-1
  k3/k2 + k3: 0.56
[1]; BSA 3.7 X 109 cpm/L
  k2, rate constant of further processing: 0,076 min-1
  k3, rate constant of release of intact material: 0.108 min⁻¹
  k3/k2 + k3: 0.59
[1]; BSA concentration 1.5 X 101 cpm/L as printed
  Rate constant for depletion of Ap: 0.182 min⁻¹
[1]; BSA concentration 3.7 X 109 cpm/L
  Rate constant for depletion of Ap: 0.182 min⁻¹
[1]; as Fig. 4, release at 37C
  rate constant of release of TCA-precipitable BSA: 0.182 min⁻¹
[1]; uptake primarily via bulk-fluid-phase
  half-life of release of intact material: ~4 min

## N-formyinorleucylleucylphenylalanme [FNLLP]
[2]; 2 x 10^-8 M 3H-FNLLP, 37C (Fig. 10)
  rate constant of filling the reversible pinocytic pool: 0.165 min⁻¹
[2]; Table I line 1, 2 X 10^-5 M/L
  k2, rate constant of further processing (digestion or storage): 0.097 min⁻¹
  k3, rate constant of release of intact peptide: 0.101 min⁻¹
  k3/k2 + k3: 0.51
[2]; [4]
  k3, rate constant of release of intact peptide: 0.095 min⁻¹
  k3/k2 + k3: 0.50
[2]; Table I line 3, 2 X 10^-7 M/L
  k2, rate constant of further processing (digestion or storage): 0.117 min⁻¹
  k3, rate constant of release of intact peptide: 0.081 min⁻¹
  k3/k2 + k3: 0.41
[2]; [5]
  k2, rate constant of further processing (digestion or storage): 0.131 min⁻¹
  k3, rate constant of release of intact peptide: 0.067 min⁻¹
  k3/k2 + k3: 0.34
[2]; Table I line 5, 2 X 10^-9 M/L
  k2, rate constant of further processing (digestion or storage): 0,128 min-1
  k3, rate constant of release of intact peptide: 0,070 min-1
  k3/k2 + k3: 0.35
[2]; estimate from Table I
  probability that pinocytosed material will be released intact, ratio k3/(k2 + k3): approximately 0.5
[2]; inhibitor cocktail (5 mM 2-deoxy-D-glucose, 1 mM sodium fluoride, 0.3 M sucrose, glucose-free HBSS), 37C, 2 x 10^-8 M 3H-FNLLP
  t1/2 of release of accumulated peptide as intact peptide: 4 min
[2]; inhibitor cocktail, 2 x 10^-8 M 3H-FNLLP, 37C (Fig. 5)
  time at which the amount of peptide accumulated reaches a plateau: ~ 15 min
[2]; inhibitor cocktail, 37C, 2 x 10^-8 M 3H-FNLLP
  rate constant of release of intact peptide: 0.173 min⁻¹
[3]
  t1/2 of release as digested peptide: 23 min
